In ChEMBL document CHEMBL4138224, “DNA intercalators based on (1,10-phenanthrolin-2-yl)isoxazolidin-5-yl core with better growth inhibition and selectivity than cisplatin upon head and neck squamous cells carcinoma” (Eur J Med Chem, 2018):
Activity calls are given as the source filed them. The rule behind the calls is not given here.

How the values were obtained:
HeLa = assay: Cytotoxicity against human HeLa cells assessed as decrease in cell viability after 24 hrs by MTT assay; format: functional, cell-based
How it was run: (§1)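 Cells seeded at 1×10^4 per well in complete medium with 10% FBS and antibiotics, 37 °C, 5% CO2. Washed with serum-free medium, then exposed to compounds for 24 h. MTT (5 mg/mL) added for a further 4 h, formazan dissolved in DMSO, absorbance read at 490 nm. Triplicates; IC50 obtained by non-linear regression of dose-response curves.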

[1] = Cytotoxicity against human HN6 cells assessed as decrease in cell viability after 24 hrs by MTT assay; format: functional, cell-based; details: HN-6, 24 h; how it was run: as §1
WSU-HN13 [2] = assay: Cytotoxicity against human HN13 cells assessed as decrease in cell viability after 24 hrs by MTT assay; format: functional, cell-based; details: WSU-HN13, 24 h; how it was run: as §1
184B5 = assay: Cytotoxicity against human 184B5 cells assessed as decrease in cell viability after 24 hrs by MTT assay; format: cell-based; details: 184B5, 24 h; how it was run: as §1
Bacteria = assay: Induction of bacterial pGEM-T easy DNA intercalation assessed as topoisomerase 1-mediated conversion of relaxed plasmid DNA to negatively supercoiled DNA at 10 nM after 30 mins by agarose-gel electrophoresis method
How it was run: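 Relaxed pGEM-T Easy plasmid was made by Topo I treatment of supercoiled plasmid. Stopped with SDS/proteinase K (30 min, 50 °C). Run on 1% agarose in TBE, ethidium bromide stain; relaxed-to-supercoiled conversion scored.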

Bos taurus [3] = species: Bos taurus; assay: Induction of calf thymus B DNA intercalation at 36 uM by CD spectra method
How it was run: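 CD titration at 25 °C in quartz cells: fixed ct-DNA (12.6 μM in base pair) with compound added from a 4.26 mM DMSO stock, final 0 to about 35 μM. Each spectrum is an average of 5 runs with 5 min equilibration before each scan, corrected for dilution, cell and solvent.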

Bos taurus [4] = species: Bos taurus; assay: Induction of calf thymus B DNA intercalation assessed as DNA melting temperature at 31 uM by UV-vis spectrophotometric method (reference value: 354K)
How it was run: (§2)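 ct-DNA (31 μM in base pair) mixed with 31 μM compound, taken as saturating, in PBS. Absorbance at 260 nm monitored while heating 308 to 388 K at 1 K/min with a Peltier unit, giving melting curves. Binding constants estimated from the melting data.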

Bos taurus [5] = species: Bos taurus; assay: Induction of calf thymus B DNA intercalation assessed as drug binding constant at DNA melting temperature at 31 uM by UV-vis spectrophotometric method; how it was run: as §2
[6] = Potency index, ratio of cisplatin IC50 to test compound IC50 for human HN6 cells; format: functional
WSU-HN13 [7] = assay: Potency index, ratio of cisplatin IC50 to test compound IC50 for human HN13 cells; format: functional
[8] = Selectivity index, ratio of IC50 for human 184B5 cells to IC50 for human HeLa cells; format: toxicity; details: 184B5 cells versus HeLa cells, read-out: Ratio IC50
[9] = Selectivity index, ratio of IC50 for human 184B5 cells to IC50 for human HN6 cells; format: toxicity; details: 184B5 cells versus HN6 cells, read-out: Ratio IC50
[10] = Selectivity index, ratio of IC50 for human 184B5 cells to IC50 for human HN13 cells; format: toxicity; details: 184B5 cells versus HN13 cells, read-out: Ratio IC50

| Structure (SMILES) | IC50 (HeLa) [µM] | IC50 [1] [µM] | IC50 (WSU-HN13 [2]) [µM] | IC50 (184B5) [µM] | Activity (Bacteria) | Activity (Bos taurus [3]) | Tm (Bos taurus [4]) [°C] | K (Bos taurus [5]) | Ratio IC50 [6] | Ratio IC50 (WSU-HN13 [7]) | selectivity ratio [8] | selectivity ratio [9] | selectivity ratio [10] |
| --- | --- | --- | --- | --- | --- | --- | --- | --- | --- | --- | --- | --- | --- |
| COc1ccccc1CN1O[C@@H](CO)C[C@@H]1c1ccc2ccc3cccnc3c2n1 (relative stereo) | 40.2 | 24.8 | 25.4 | 381 | Active | Active | 81.9 | 9.26 ×10³ /M |  |  |  |  |  |
| COc1ccccc1CN1O[C@H](CO)C[C@@H]1c1ccc2ccc3cccnc3c2n1 (relative stereo) | 13.3 | 6.3 | 4.5 | 324 | Active | Active | 84.9 | 4.53 ×10⁴ /M | 3.4 | 9.2 | 24.3 | 51.4 | 72 |
